Test results taken from ChEMBL document CHEMBL4270599, “Synthesis of a 3'-C-ethynyl-β-d-ribofuranose purine nucleoside library: Discovery of C7-deazapurine analogs as potent antiproliferative nucleosides” (Eur J Med Chem, 2018).

Tests used:
MDA-MB-231 = assay: Growth inhibition of human MDA-MB-231 cells assessed as cell growth at 10^-4 M incubated for 48 hrs by sulforhodamine B assay relative to control; format: functional; details: MDA-MB-231, 48 h, read-out: Activity
SF-295 = assay: Growth inhibition of human SF295 cells assessed as cell growth at 10^-7 M incubated for 48 hrs by sulforhodamine B assay relative to control; format: functional; details: SF-295, 48 h, read-out: Activity
NCI-H23 = assay: Growth inhibition of human NCI-H23 cells assessed as cell growth at 10^-7 M incubated for 48 hrs by sulforhodamine B assay relative to control; format: functional; details: NCI-H23, 48 h, read-out: Activity
UO-31 = assay: Growth inhibition of human UO31 cells assessed as cell growth at 10^-7 M incubated for 48 hrs by sulforhodamine B assay relative to control; format: functional; details: UO-31, 48 h, read-out: Activity
MCF7 [1] = assay: Growth inhibition of human MCF7 cells assessed as cell growth at 10^-7 M incubated for 48 hrs by sulforhodamine B assay relative to control; format: functional; details: MCF7, 48 h, read-out: Activity
OVCAR-3 [2] = assay: Cytotoxicity against human OVCAR3 cells after 48 hrs by SRB assay; format: functional; details: OVCAR-3, 48 h; for GI50: read-out: pGI50 (converted)
COLO 205 = assay: Cytotoxicity against human COLO205 cells after 48 hrs by SRB assay; format: functional; details: COLO 205, 48 h; for CC50: read-out: pLC50 (the source's name) (converted)
NCI-H322M [3] = assay: Growth inhibition of human NCI-H322M cells assessed as cell growth at 10^-6 M incubated for 48 hrs by sulforhodamine B assay relative to control; format: functional; details: read-out: Activity
K562 [4] = assay: Growth inhibition of human K562 cells assessed as cell growth at 10^-5 M incubated for 48 hrs by sulforhodamine B assay relative to control; format: functional; details: K562, 48 h, read-out: Activity
NCI-H522 = assay: Cytotoxicity against human NCI-H522 cells after 48 hrs by SRB assay; format: functional; details: NCI-H522, 48 h; for CC50: read-out: LC50 (the source's name)
SNB-75 = assay: Growth inhibition of human SNB75 cells assessed as cell growth at 10^-6 M incubated for 48 hrs by sulforhodamine B assay relative to control; format: functional; details: SNB-75, 48 h, read-out: Activity
OVCAR-3 [5] = assay: Growth inhibition of human OVCAR3 cells assessed as cell growth at 10^-6 M incubated for 48 hrs by sulforhodamine B assay relative to control; format: functional; details: OVCAR-3, 48 h, read-out: Activity
TK-10 = assay: Growth inhibition of human TK10 cells assessed as cell growth at 10^-8 M incubated for 48 hrs by sulforhodamine B assay relative to control; format: functional; details: TK-10, 48 h, read-out: Activity
SN12C = assay: Growth inhibition of human SN12C cells assessed as cell growth at 10^-8 M incubated for 48 hrs by sulforhodamine B assay relative to control; format: functional; details: read-out: Activity
HCC 2998 = assay: Growth inhibition of human HCC2998 cells assessed as cell growth at 10^-6 M incubated for 48 hrs by sulforhodamine B assay relative to control; format: functional; details: HCC 2998, 48 h, read-out: Activity
786-0 = assay: Growth inhibition of human 786-0 cells assessed as cell growth at 10^-6 M incubated for 48 hrs by sulforhodamine B assay relative to control; format: functional; details: 786-0, 48 h, read-out: Activity
U-251 = assay: Cytotoxicity against human U251 cells after 48 hrs by SRB assay; format: functional; details: U-251, 48 h; for CC50: read-out: pLC50 (the source's name) (converted)
OVCAR-4 [6] = assay: Cytotoxicity against human OVCAR4 cells after 48 hrs by SRB assay; format: functional; details: OVCAR-4, 48 h; for GI50: read-out: pGI50 (converted); for CC50: read-out: pLC50 (the source's name) (converted)
OVCAR-3 [7] = assay: Growth inhibition of human OVCAR3 cells assessed as cell growth at 10^-4 M incubated for 48 hrs by sulforhodamine B assay relative to control; format: functional; details: OVCAR-3, 48 h, read-out: Activity
OVCAR-5 = assay: Growth inhibition of human OVCAR5 cells assessed as cell growth at 10^-5 M incubated for 48 hrs by sulforhodamine B assay relative to control; format: functional; details: OVCAR-5, 48 h, read-out: Activity
NCI-H322M [8] = assay: Growth inhibition of human NCI-H322M cells assessed as cell growth at 10^-5 M incubated for 48 hrs by sulforhodamine B assay relative to control; format: functional; details: read-out: Activity
HCT-15 = assay: Growth inhibition of human HCT15 cells assessed as cell growth at 10^-8 M incubated for 48 hrs by sulforhodamine B assay relative to control; format: functional; details: HCT-15, 48 h, read-out: Activity
OVCAR-4 [9] = assay: Growth inhibition of human OVCAR4 cells assessed as cell growth at 10^-5 M incubated for 48 hrs by sulforhodamine B assay relative to control; format: functional; details: OVCAR-4, 48 h, read-out: Activity
A498 = assay: Cytotoxicity against human A498 cells after 48 hrs by SRB assay; format: functional; details: A498, 48 h; for GI50: read-out: pGI50 (converted)
SR = assay: Growth inhibition of human SR cells assessed as cell growth at 10^-8 M incubated for 48 hrs by sulforhodamine B assay relative to control; format: functional; details: read-out: Activity
MCF7 [10] = assay: Growth inhibition of human MCF7 cells assessed as cell growth at 10^-5 M incubated for 48 hrs by sulforhodamine B assay relative to control; format: functional; details: MCF7, 48 h, read-out: Activity
CCRF-CEM = assay: Antiproliferative activity against human CEM cells after 72 hrs by Coulter counter method; format: functional, cell-based
Outline: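 Cell count assay in 96-well microtiter plates; (5–7.5) × 10⁴ tumor cells per well plus test compound. Cells proliferated at 37 °C in humidified CO₂-controlled atmosphere, 48 h for murine leukemia L1210, 72 h for human lymphocytic CEM and cervix carcinoma HeLa. Counted by Coulter counter; IC₅₀ is the concentration that inhibits proliferation by 50%.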

PC-3 [11] = assay: Growth inhibition of human PC3 cells assessed as cell growth at 10^-5 M incubated for 48 hrs by sulforhodamine B assay relative to control; format: functional; details: PC-3, 48 h, read-out: Activity
PC-3 [12] = assay: Cytotoxicity against human PC3 cells after 48 hrs by SRB assay; format: functional; details: PC-3, 48 h; for GI50: read-out: pGI50 (converted)
K562 [13] = assay: Growth inhibition of human K562 cells assessed as cell growth at 10^-6 M incubated for 48 hrs by sulforhodamine B assay relative to control; format: functional; details: K562, 48 h, read-out: Activity
HOP-62 = assay: Growth inhibition of human HOP62 cells assessed as cell growth at 10^-7 M incubated for 48 hrs by sulforhodamine B assay relative to control; format: functional; details: HOP-62, 48 h, read-out: Activity
A549 = assay: Growth inhibition of human A549/ATCC cells assessed as cell growth at 10^-4 M incubated for 48 hrs by sulforhodamine B assay relative to control; format: functional; details: A549, 48 h, read-out: Activity
[14] = read-out: LC50 (the source's name)
[15] = read-out: pLC50 (the source's name) (converted)

C#C[C@@]1(O)[C@@H](CO)O[C@@H](n2cc(F)c3c(N)ncnc32)[C@@H]1O
growth at 100 µM (MDA-MB-231): -35%
growth at 0.1 µM (SF-295): 94%
growth at 0.1 µM (NCI-H23): 91%
growth at 0.1 µM (UO-31): 104%
growth at 0.1 µM (MCF7 [1]): 51%
CC50 (OVCAR-3 [2]; [14]): > 100 µM
TGI (OVCAR-3 [2]; read-out: TGI): > 100 µM
GI50 (OVCAR-3 [2]): 1.12 µM
TGI (OVCAR-3 [2]; read-out: pTGI (converted)): > 100 µM
GI50 (COLO 205; read-out: GI50): 0.263 µM
TGI (COLO 205; read-out: TGI): 1.3 µM
GI50 (COLO 205; read-out: pGI50 (converted)): 0.263 µM
CC50 (COLO 205): 9.33 µM
TGI (COLO 205; read-out: pTGI (converted)): 1.29 µM
growth at 1 µM (NCI-H322M [3]): 31%
growth at 10 µM (K562 [4]): 8%
GI50 (NCI-H522; read-out: GI50): 0.18 µM
CC50 (NCI-H522): > 100 µM
TGI (NCI-H522; read-out: TGI): 0.929 µM
GI50 (NCI-H522; read-out: pGI50 (converted)): 0.178 µM
TGI (NCI-H522; read-out: pTGI (converted)): 0.933 µM
growth at 1 µM (SNB-75): 52%
growth at 1 µM (OVCAR-3 [5]): 52%
growth at 0.01 µM (TK-10): 95%
growth at 0.01 µM (SN12C): 94%
growth at 1 µM (HCC 2998): 37%
growth at 1 µM (786-0): 43%
GI50 (U-251; read-out: GI50): 0.631 µM
TGI (U-251; read-out: TGI): 11.6 µM
GI50 (U-251; read-out: pGI50 (converted)): 0.631 µM
CC50 (U-251): > 100 µM
TGI (U-251; read-out: pTGI (converted)): 11.7 µM
TGI (OVCAR-4 [6]; read-out: TGI): 8.67 µM
GI50 (OVCAR-4 [6]): 1 µM
CC50 (OVCAR-4 [6]): > 100 µM
TGI (OVCAR-4 [6]; read-out: pTGI (converted)): 8.71 µM
growth at 100 µM (OVCAR-3 [7]): 3%
growth at 10 µM (OVCAR-5): 5%
growth at 10 µM (NCI-H322M [8]): -17%
growth at 0.01 µM (HCT-15): 97%
growth at 10 µM (OVCAR-4 [9]): -3%
TGI (A498; read-out: TGI): 2.27 µM
GI50 (A498): 0.724 µM
CC50 (A498; [15]): 5.89 µM
TGI (A498; read-out: pTGI (converted)): 2.29 µM
growth at 0.01 µM (SR): 101%
growth at 10 µM (MCF7 [10]): 1%
IC50 (CCRF-CEM): 0.16 µM
growth at 10 µM (PC-3 [11]): -10%
CC50 (PC-3 [12]; [14]): > 100 µM
TGI (PC-3 [12]; read-out: TGI): 3.24 µM
GI50 (PC-3 [12]): 0.295 µM
TGI (PC-3 [12]; read-out: pTGI (converted)): 3.24 µM
growth at 1 µM (K562 [13]): 16%
growth at 0.1 µM (HOP-62): 101%

C#C[C@@]1(O)[C@@H](CO)O[C@@H](n2ccc3c(N)ncnc32)[C@@H]1O
growth at 100 µM (MDA-MB-231): -53%
growth at 0.1 µM (SF-295): 98%
growth at 0.1 µM (NCI-H23): 93%
growth at 0.1 µM (UO-31): 105%
growth at 0.1 µM (MCF7 [1]): 73%
TGI (OVCAR-3 [2]; read-out: TGI): 12 µM
GI50 (OVCAR-3 [2]): 2.95 µM
CC50 (OVCAR-3 [2]; [15]): > 100 µM
TGI (OVCAR-3 [2]; read-out: pTGI (converted)): 12 µM
growth at 100 µM (A549): 3%
TGI (COLO 205; read-out: TGI): 2.67 µM
GI50 (COLO 205; read-out: pGI50 (converted)): 0.676 µM
CC50 (COLO 205): 8.91 µM
TGI (COLO 205; read-out: pTGI (converted)): 2.69 µM
growth at 1 µM (NCI-H322M [3]): 58%
growth at 10 µM (K562 [4]): 6%
CC50 (NCI-H522): > 100 µM
TGI (NCI-H522; read-out: TGI): 3.82 µM
GI50 (NCI-H522; read-out: pGI50 (converted)): 0.372 µM
TGI (NCI-H522; read-out: pTGI (converted)): 3.8 µM
growth at 1 µM (SNB-75): 90%
growth at 1 µM (OVCAR-3 [5]): 92%
growth at 0.01 µM (TK-10): 101%
growth at 0.01 µM (SN12C): 94%
growth at 1 µM (HCC 2998): 74%
growth at 1 µM (786-0): 68%
TGI (U-251; read-out: TGI): 11.8 µM
GI50 (U-251; read-out: pGI50 (converted)): 2.45 µM
CC50 (U-251): > 100 µM
TGI (U-251; read-out: pTGI (converted)): 11.7 µM
TGI (OVCAR-4 [6]; read-out: TGI): 7.79 µM
GI50 (OVCAR-4 [6]): 1.95 µM
CC50 (OVCAR-4 [6]): 28.2 µM
TGI (OVCAR-4 [6]; read-out: pTGI (converted)): 7.76 µM
growth at 100 µM (OVCAR-3 [7]): -36%
growth at 10 µM (OVCAR-5): -8%
growth at 10 µM (NCI-H322M [8]): -16%
growth at 0.01 µM (HCT-15): 92%
growth at 10 µM (OVCAR-4 [9]): -9%
TGI (A498; read-out: TGI): 3.74 µM
GI50 (A498): 1.66 µM
TGI (A498; read-out: pTGI (converted)): 3.72 µM
growth at 0.01 µM (SR): 101%
growth at 10 µM (MCF7 [10]): -4%
IC50 (CCRF-CEM): 0.71 µM
growth at 10 µM (PC-3 [11]): -37%
TGI (PC-3 [12]; read-out: TGI): 3.54 µM
GI50 (PC-3 [12]): 0.813 µM
CC50 (PC-3 [12]; [15]): 33.1 µM
TGI (PC-3 [12]; read-out: pTGI (converted)): 3.55 µM
growth at 1 µM (K562 [13]): 46%
growth at 0.1 µM (HOP-62): 103%
